Laboratory results from ChEMBL document CHEMBL3734675, “Synthesis, antimycobacterial and antibacterial activity of fluoroquinolone derivatives containing an 3-alkoxyimino-4-(cyclopropylanimo)methylpyrrolidine moiety” (2015).
≈ marks a conversion by molar mass, not a printed value.

What was measured:
Type in all cases: functional
Enterococcus faecium [1] = experiment: Antibacterial activity against Enterococcus faecium 14-5 after 18 to 24 hrs by two-fold serial dilution method
How it was run: (§1)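 Twofold serial dilution in agar media against Gram-positive and Gram-negative strains. Plates incubated at 35 °C for 18–24 h. MIC read as the lowest compound concentration giving complete inhibition of bacterial growth.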

Klebsiella pneumoniae [2] = experiment: Antibacterial activity against Klebsiella pneumoniae 14-1 after 18 to 24 hrs by two-fold serial dilution method; how it was run: as §1
Klebsiella pneumoniae [3] = experiment: Antibacterial activity against extended-spectrum beta-lactamase producing Klebsiella pneumoniae 14-17 after 18 to 24 hrs by two-fold serial dilution method; how it was run: as §1
Enterococcus faecium [4] = experiment: Antibacterial activity against Enterococcus faecium 14-6 after 18 to 24 hrs by two-fold serial dilution method; how it was run: as §1
Escherichia coli [5] = experiment: Antibacterial activity against Escherichia coli 14-2 after 18 to 24 hrs by two-fold serial dilution method; how it was run: as §1
Pseudomonas aeruginosa [6] = experiment: Antibacterial activity against Pseudomonas aeruginosa 14-15 after 18 to 24 hrs by two-fold serial dilution method; how it was run: as §1
Staphylococcus aureus [7] = experiment: Antibacterial activity against methicillin-resistant Staphylococcus aureus 14-5 after 18 to 24 hrs by two-fold serial dilution method
How it was run: (§2)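 Agar media, standard twofold serial dilution. MIC is the lowest concentration giving complete inhibition of bacterial growth after incubation at 35 °C for 18–24 h. Ciprofloxacin and levofloxacin were run as comparators.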

Pseudomonas aeruginosa [8] = experiment: Antibacterial activity against Pseudomonas aeruginosa 14-14 after 18 to 24 hrs by two-fold serial dilution method; how it was run: as §1
[9] = tested on: Staphylococcus epidermidis; experiment: Antibacterial activity against methicillin-resistant Staphylococcus epidermidis 14-39 after 18 to 24 hrs by two-fold serial dilution method; how it was run: as §2
[10] = tested on: Staphylococcus epidermidis; experiment: Antibacterial activity against methicillin-resistant Staphylococcus epidermidis 14-22 after 18 to 24 hrs by two-fold serial dilution method; how it was run: as §2
Klebsiella pneumoniae [11] = experiment: Antibacterial activity against Klebsiella pneumoniae 14-4 after 18 to 24 hrs by two-fold serial dilution method; how it was run: as §1
[12] = tested on: Staphylococcus epidermidis; experiment: Antibacterial activity against methicillin-resistant Staphylococcus epidermidis 14-21 after 18 to 24 hrs by two-fold serial dilution method; how it was run: as §2
Pseudomonas aeruginosa [13] = experiment: Antibacterial activity against Pseudomonas aeruginosa ATCC 27853 after 18 to 24 hrs by two-fold serial dilution method; how it was run: as §1
Staphylococcus aureus [14] = experiment: Antibacterial activity against methicillin-sensitive Staphylococcus aureus 14-3 after 18 to 24 hrs by two-fold serial dilution method; how it was run: as §1
Klebsiella pneumoniae [15] = experiment: Antibacterial activity against extended-spectrum beta-lactamase producing Klebsiella pneumoniae 14-19 after 18 to 24 hrs by two-fold serial dilution method; how it was run: as §1
Klebsiella pneumoniae [16] = experiment: Antibacterial activity against Klebsiella pneumoniae 14-2 after 18 to 24 hrs by two-fold serial dilution method; how it was run: as §1
Escherichia coli [17] = experiment: Antibacterial activity against extended-spectrum beta-lactamase producing Escherichia coli 14-2 after 18 to 24 hrs by two-fold serial dilution method; how it was run: as §1
Enterococcus faecium [18] = experiment: Antibacterial activity against Enterococcus faecium 14-2 after 18 to 24 hrs by two-fold serial dilution method; how it was run: as §1
Escherichia coli [19] = experiment: Antibacterial activity against Escherichia coli 14-1 after 18 to 24 hrs by two-fold serial dilution method; how it was run: as §1
Klebsiella pneumoniae [20] = experiment: Antibacterial activity against Klebsiella pneumoniae 14-3 after 18 to 24 hrs by two-fold serial dilution method; how it was run: as §1
[21] = tested on: Staphylococcus epidermidis; experiment: Antibacterial activity against methicillin-sensitive Staphylococcus epidermidis 14-2 after 18 to 24 hrs by two-fold serial dilution method; how it was run: as §1
[22] = tested on: Staphylococcus epidermidis; experiment: Antibacterial activity against methicillin-resistant Staphylococcus epidermidis 14-37 after 18 to 24 hrs by two-fold serial dilution method; how it was run: as §2
Pseudomonas aeruginosa [23] = experiment: Antibacterial activity against Pseudomonas aeruginosa 14-9 after 18 to 24 hrs by two-fold serial dilution method; how it was run: as §1
Staphylococcus aureus [24] = experiment: Antibacterial activity against methicillin-resistant Staphylococcus aureus 14-4 after 18 to 24 hrs by two-fold serial dilution method; how it was run: as §2
Pseudomonas aeruginosa [25] = experiment: Antibacterial activity against Pseudomonas aeruginosa 14-16 after 18 to 24 hrs by two-fold serial dilution method; how it was run: as §1
Staphylococcus aureus [26] = experiment: Antibacterial activity against Staphylococcus aureus CMCC 26003 after 18 to 24 hrs by two-fold serial dilution method; how it was run: as §1
Escherichia coli [27] = experiment: Antibacterial activity against extended-spectrum beta-lactamase producing Escherichia coli 14-1 after 18 to 24 hrs by two-fold serial dilution method; how it was run: as §1
Staphylococcus aureus [28] = experiment: Antibacterial activity against methicillin-sensitive Staphylococcus aureus 14-4 after 18 to 24 hrs by two-fold serial dilution method; how it was run: as §1
Enterococcus faecalis [29] = experiment: Antibacterial activity against Enterococcus faecalis 14-2 after 18 to 24 hrs by two-fold serial dilution method; how it was run: as §1
Streptococcus pneumoniae = experiment: Antibacterial activity against methicillin-resistant Streptococcus pneumoniae ATCC 19615 after 18 to 24 hrs by two-fold serial dilution method; how it was run: as §2
Klebsiella pneumoniae [30] = experiment: Antibacterial activity against extended-spectrum beta-lactamase producing Klebsiella pneumoniae 14-18 after 18 to 24 hrs by two-fold serial dilution method; how it was run: as §1
Escherichia coli [31] = experiment: Antibacterial activity against Escherichia coli ATCC 25922 after 18 to 24 hrs by two-fold serial dilution method; how it was run: as §1
Staphylococcus aureus [32] = experiment: Antibacterial activity against methicillin-sensitive Staphylococcus aureus 14-1 after 18 to 24 hrs by two-fold serial dilution method; how it was run: as §1
Enterococcus faecalis [33] = experiment: Antibacterial activity against Enterococcus faecalis 14-1 after 18 to 24 hrs by two-fold serial dilution method; how it was run: as §1

| SMILES | MIC (Enterococcus faecium [1]) [µg/mL] | MIC (Klebsiella pneumoniae [2]) [µg/mL] | MIC (Enterococcus faecium [4]) [µg/mL] | MIC [9] [µg/mL] | MIC [10] [µg/mL] | MIC (Klebsiella pneumoniae [11]) [µg/mL] | MIC [12] [µg/mL] | MIC (Klebsiella pneumoniae [15]) [µg/mL] | MIC (Klebsiella pneumoniae [16]) [µg/mL] | MIC (Enterococcus faecium [18]) [µg/mL] | MIC (Klebsiella pneumoniae [20]) [µg/mL] | MIC [21] [µg/mL] | MIC [22] [µg/mL] | MIC (Staphylococcus aureus [24]) [µg/mL] | MIC (Staphylococcus aureus [26]) [µg/mL] | MIC (Staphylococcus aureus [28]) [µg/mL] | MIC (Enterococcus faecalis [29]) [µg/mL] | MIC (Escherichia coli [31]) [µg/mL] | MIC (Staphylococcus aureus [32]) [µg/mL] | MIC (Enterococcus faecalis [33]) [µg/mL] | also measured |
| --- | --- | --- | --- | --- | --- | --- | --- | --- | --- | --- | --- | --- | --- | --- | --- | --- | --- | --- | --- | --- | --- |
| O=C(O)c1cn(C2CC2)c2nc(N3C/C(=N/OCc4ccccc4)C(CNC4CC4)C3)c(F)cc2c1=O (stereo unspecified) | 32 (≈ 63.3 µM) | 64 (≈ 127 µM) | 8 (≈ 15.8 µM) | 32 (≈ 63.3 µM) | 16 (≈ 31.6 µM) | > 128 | 16 (≈ 31.6 µM) | 128 (≈ 253 µM) | 64 (≈ 127 µM) | 16 (≈ 31.6 µM) | 128 (≈ 253 µM) | 64 (≈ 127 µM) | 16 (≈ 31.6 µM) | > 128 | < 0.008 | 8 (≈ 15.8 µM) | 1 (≈ 1.98 µM) | 4 (≈ 7.91 µM) | 8 (≈ 15.8 µM) | 64 (≈ 127 µM) | MIC (Klebsiella pneumoniae [3]): 128 µg/mL (≈ 253 µM); MIC (Escherichia coli [5]): > 128 µg/mL; MIC (Pseudomonas aeruginosa [6]): 128 µg/mL (≈ 253 µM); MIC (Staphylococcus aureus [7]): 16 µg/mL (≈ 31.6 µM); MIC (Pseudomonas aeruginosa [8]): 64 µg/mL (≈ 127 µM); MIC (Pseudomonas aeruginosa [13]): 64 µg/mL (≈ 127 µM); MIC (Staphylococcus aureus [14]): 4 µg/mL (≈ 7.91 µM); MIC (Escherichia coli [17]): > 128 µg/mL; MIC (Escherichia coli [19]): > 128 µg/mL; MIC (Pseudomonas aeruginosa [23]): 64 µg/mL (≈ 127 µM); MIC (Pseudomonas aeruginosa [25]): 64 µg/mL (≈ 127 µM); MIC (Escherichia coli [27]): 32 µg/mL (≈ 63.3 µM); MIC (Streptococcus pneumoniae): 8 µg/mL (≈ 15.8 µM); MIC (Klebsiella pneumoniae [30]): 128 µg/mL (≈ 253 µM) |
| CC1(CNC2CC2)CN(c2nc3c(cc2F)c(=O)c(C(=O)O)cn3C2CC2)C/C1=N/OCc1ccccc1 (stereo unspecified) | 2 (≈ 3.85 µM) | 64 (≈ 123 µM) | 4 (≈ 7.7 µM) | 2 (≈ 3.85 µM) | 4 (≈ 7.7 µM) | > 128 | 8 (≈ 15.4 µM) | 128 (≈ 246 µM) | 64 (≈ 123 µM) | 4 (≈ 7.7 µM) | > 128 | 16 (≈ 30.8 µM) | 2 (≈ 3.85 µM) | 2 (≈ 3.85 µM) | < 0.008 | 0.5 (≈ 0.962 µM) | 0.25 (≈ 0.481 µM) | 1 (≈ 1.92 µM) | 2 (≈ 3.85 µM) | 64 (≈ 123 µM) | MIC (Klebsiella pneumoniae [3]): 128 µg/mL (≈ 246 µM); MIC (Escherichia coli [5]): > 128 µg/mL; MIC (Pseudomonas aeruginosa [6]): 128 µg/mL (≈ 246 µM); MIC (Staphylococcus aureus [7]): 2 µg/mL (≈ 3.85 µM); MIC (Pseudomonas aeruginosa [8]): 128 µg/mL (≈ 246 µM); MIC (Pseudomonas aeruginosa [13]): 64 µg/mL (≈ 123 µM); MIC (Staphylococcus aureus [14]): 0.5 µg/mL (≈ 0.962 µM); MIC (Escherichia coli [17]): > 128 µg/mL; MIC (Escherichia coli [19]): > 128 µg/mL; MIC (Pseudomonas aeruginosa [23]): 64 µg/mL (≈ 123 µM); MIC (Pseudomonas aeruginosa [25]): 128 µg/mL (≈ 246 µM); MIC (Escherichia coli [27]): 32 µg/mL (≈ 61.6 µM); MIC (Streptococcus pneumoniae): 0.5 µg/mL (≈ 0.962 µM); MIC (Klebsiella pneumoniae [30]): 128 µg/mL (≈ 246 µM) |
| O=C(O)c1cn(C2CC2)c2cc(N3CCNCC3)c(F)cc2c1=O [CIPROFLOXACIN] | 128 (≈ 386 µM) | 32 (≈ 96.6 µM) | > 128 | 128 (≈ 386 µM) | 128 (≈ 386 µM) | 32 (≈ 96.6 µM) | 64 (≈ 193 µM) | 64 (≈ 193 µM) | 16 (≈ 48.3 µM) | 32 (≈ 96.6 µM) | > 128 | > 128 | 128 (≈ 386 µM) | > 128 | 0.5 (≈ 1.51 µM) | 0.5 (≈ 1.51 µM) | 1 (≈ 3.02 µM) | < 0.008 | 32 (≈ 96.6 µM) | 64 (≈ 193 µM) | MIC (Klebsiella pneumoniae [3]): 0.5 µg/mL (≈ 1.51 µM); MIC (Pseudomonas aeruginosa [6]): 1 µg/mL (≈ 3.02 µM); MIC (Pseudomonas aeruginosa [8]): 1 µg/mL (≈ 3.02 µM); MIC (Pseudomonas aeruginosa [25]): 1 µg/mL (≈ 3.02 µM); MIC (Streptococcus pneumoniae): 2 µg/mL (≈ 6.04 µM); MIC (Klebsiella pneumoniae [30]): 0.5 µg/mL (≈ 1.51 µM) |
| C[C@H]1COc2c(N3CCN(C)CC3)c(F)cc3c(=O)c(C(=O)O)cn1c23.C[C@H]1COc2c(N3CCN(C)CC3)c(F)cc3c(=O)c(C(=O)O)cn1c23.O [LEVOFLOXACIN] | 64 | 16 | 64 | 64 | 32 | 16 | 64 | 64 | 8 | 32 | 32 | > 128 | 64 | 64 | 0.25 | 0.5 | 1 | 0.125 | 8 | 128 | MIC (Escherichia coli [5]): 8 µg/mL; MIC (Staphylococcus aureus [7]): 8 µg/mL; MIC (Staphylococcus aureus [14]): 0.125 µg/mL; MIC (Escherichia coli [17]): 8 µg/mL; MIC (Escherichia coli [19]): 8 µg/mL; MIC (Pseudomonas aeruginosa [23]): 0.5 µg/mL; MIC (Escherichia coli [27]): 4 µg/mL |
